Blank lines part the entries; values can stand above or below the compound they belong to. Activity calls are given as the source filed them. The calls are words filed in the database; no cut-off is given here.
Legend:
[1] = (§1) Inhibition of Wnt/beta-catenin signaling (unknown origin) expressed in HEK293 cells assessed as inhibition of Wnt3A-stimulated beta-catenin response transcription after 6 hrs by TOPflash dual luciferase reporter gene assay; format: cell-based; conditions: Homo sapiens, HEK293, 6 h
Outline: (§2)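 HEK293 cells stably carrying p8xTOPFlash and Renilla pRL-TK were seeded at confluency and given Wnt-3A conditioned medium (from L Wnt-3A cells) containing compound, 0.04–10 μM, or DMSO for 6 h. Lysates were read by dual-luciferase assay. The DMSO/Wnt3A signal was set as 100%, and curves were fit (mean ± SEM, n ≥ 3). Percent inhibition at 10 μM was reported where no IC50 could be fitted.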

Homo sapiens [2] = species on record: Homo sapiens; experiment: Inhibition of Wnt/beta-catenin signaling in human U2OS cells expressing GFP-fused Fzd1 assessed as GFP-Fzd1 internalization by measuring number of punctate formed at 12.5 uM after 6 hrs by confocal microscopic method; format: cell-based
Outline: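 U2OS cells stably expressing Frizzled1-GFP were plated in confocal dishes for 24 h, then treated with 12.5 μM compound in DMSO or DMSO for 6 h at 37°C and fixed in 4% paraformaldehyde. Confocal images (488-nm excitation) were read twice, blinded, and punctate was scored versus control on a 0–5 scale (0, 1, 3, 5).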

Homo sapiens [3] = species on record: Homo sapiens; experiment: Inhibition of Wnt/beta-catenin signaling in human HCT116 cells assessed as downregulation of cytosolic Axin2 protein expression at 5 uM after 18 hrs by Western blot method; format: cell-based
Outline: (§3)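 HCT-116 (McCoy's 5A) or SW480 (MEM) cells, each with 10% FBS, were grown 48 h on poly-D-lysine-coated wells to 60–80% confluency. Fresh medium with compound or DMSO (0.1% final) was added for 18 h. Cytosolic fractions (β-catenin, Axin2) were isolated with hypotonic buffer, or whole cells were lysed in Laemmli buffer (c-Myc, Cyclin D1, Survivin). Immunoblots used β-actin as loading control.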

Homo sapiens [4] = species on record: Homo sapiens; experiment: Inhibition of Wnt/beta-catenin signaling in human HCT116 cells assessed as downregulation of cytosolic beta-catenin protein expression at 5 uM after 18 hrs by Western blot method; format: cell-based; outline: as §3
HCT-116 [5] = experiment: Effect on ATP homeostasis in human HCT116 cells assessed as reduction in ATP level after 3 hrs in absence of glucose by ATP bioluminescent assay; format: ADME, cell-based; conditions: for IC50: Homo sapiens, HCT-116, 3 h; for Activity: human, hct-116, 3 h
Outline: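 HCT-116 cells attached overnight on poly-D-lysine plates in McCoy's 5A/10% FBS, then switched to glucose-free DMEM with 2mM sodium pyruvate and 2mM L-glutamine containing compound (0.1% final DMSO). After 3 h at 37°C, 5% CO2, cells were lysed in Somatic Cell ATP Releasing Reagent and ATP was read by luciferase bioluminescence, normalized to DMSO control.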

Homo sapiens [6] = species on record: Homo sapiens; experiment: Inhibition of Wnt/beta-catenin signaling in human SW480 cells assessed as downregulation of cytosolic Axin2 protein expression at 5 uM after 18 hrs by Western blot method; format: cell-based; outline: as §3
Homo sapiens [7] = species on record: Homo sapiens; experiment: Inhibition of Wnt/beta-catenin signaling in human SW480 cells assessed as downregulation of Cyclin D1 protein expression at 5 uM after 18 hrs by Western blot method; format: cell-based; outline: as §3
Homo sapiens [8] = species on record: Homo sapiens; experiment: Inhibition of Wnt/beta-catenin signaling in human SW480 cells assessed as downregulation of survivin protein expression at 5 uM after 18 hrs by Western blot method; format: cell-based; outline: as §3
HCT-116 [9] = experiment: Effect on ATP homeostasis in human HCT116 cells assessed as reduction in ATP level at 0.5 to 2 uM after 3 hrs in glucose supplemented media by ATP bioluminescent assay; format: ADME, cell-based; conditions: hct-116, 3 h
Outline: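 HCT-116 cells attached overnight on poly-D-lysine plates, then treated 3 h at 37°C in DMEM with 2mM sodium pyruvate, 2mM L-glutamine and 5mM glucose (0.1% final DMSO). ATP was read by luciferase bioluminescence after lysis with Somatic Cell ATP Releasing Reagent, normalized to DMSO control.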

Homo sapiens [10] = species on record: Homo sapiens; experiment: Inhibition of Wnt/beta-catenin signaling in human SW480 cells assessed as downregulation of cytosolic beta-catenin protein expression at 5 uM after 18 hrs by Western blot method; format: cell-based; outline: as §3
HCT-116 [11] = experiment: Effect on ATP homeostasis in human HCT116 cells assessed as reduction in ATP level at 0.63 uM after 3 hrs in absence of glucose by ATP bioluminescent assay; format: ADME, cell-based; conditions: hct-116, 3 h
Homo sapiens [12] = species on record: Homo sapiens; experiment: Inhibition of Wnt/beta-catenin signaling (unknown origin) expressed in HEK293 cells assessed as inhibition of Wnt3A-stimulated beta-catenin response transcription at 0.63 uM after 6 hrs by TOPflash dual luciferase reporter gene assay relative to control; format: cell-based
Outline: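 TOPFlash/Renilla stable HEK293 cells were split from the same batch as parallel ATP assay plates, attached overnight, then treated 6 h with compound in Wnt-3A conditioned medium. Dual-luciferase read-out was taken relative to the DMSO control. Three separate experiments used different cell batches.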

Homo sapiens [13] = species on record: Homo sapiens; experiment: Inhibition of Wnt/beta-catenin signaling in human SW480 cells assessed as downregulation of c-Myc protein expression at 5 uM after 18 hrs by Western blot method; format: cell-based; outline: as §3
Homo sapiens [14] = species on record: Homo sapiens; experiment: as §1; format: cell-based; outline: as §2
HEK293 (Homo sapiens) = experiment: Effect on ATP homeostasis in human HEK293 cells assessed as reduction in ATP level after 3 hrs in absence of glucose by ATP bioluminescent assay; conditions: HEK293, 3 h
Homo sapiens [15] = species on record: Homo sapiens; experiment: Inhibition of Wnt/beta-catenin signaling in human HCT116 cells assessed as downregulation of Cyclin D1 protein expression at 5 uM after 18 hrs by Western blot method; format: cell-based; outline: as §3
Homo sapiens [16] = species on record: Homo sapiens; experiment: Inhibition of Wnt/beta-catenin signaling in human HCT116 cells assessed as downregulation of c-Myc protein expression at 5 uM after 18 hrs by Western blot method; format: cell-based; outline: as §3
Homo sapiens [17] = species on record: Homo sapiens; experiment: Inhibition of Wnt/beta-catenin signaling in human HCT116 cells assessed as downregulation of survivin protein expression at 5 uM after 18 hrs by Western blot method; format: cell-based; outline: as §3
Homo sapiens [18] = species on record: Homo sapiens; experiment: Inhibition of Wnt/beta-catenin signaling (unknown origin) expressed in HEK293 cells assessed as inhibition of Wnt3A-stimulated beta-catenin response transcription at 10 uM after 6 hrs by TOPflash dual luciferase reporter gene assay relative to control; format: cell-based; outline: as §2
HCT-116 [19] = experiment: Effect on ATP homeostasis in human HCT116 cells assessed as reduction in ATP level at 0.31 uM after 3 hrs in absence of glucose by ATP bioluminescent assay; format: ADME, cell-based; conditions: hct-116, 3 h
Homo sapiens [20] = species on record: Homo sapiens; experiment: Inhibition of Wnt/beta-catenin signaling (unknown origin) expressed in HEK293 cells assessed as inhibition of Wnt3A-stimulated beta-catenin response transcription at 0.31 uM after 6 hrs by TOPflash dual luciferase reporter gene assay relative to control; format: cell-based
Outline: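 HEK293 cells stably carrying p8xTOPFlash and a Renilla luciferase control (pRL-TK), grown in MEM with 10% FBS and 1ug/mL puromycin. Cells were seeded at confluence, then given Wnt-3A conditioned medium (from L Wnt-3A cells) with compound (0.04 to 10μM) or DMSO for 6 h. Lysates were read by dual luciferase, with the Wnt3A + DMSO signal set as 100%.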

HCT-116 [21] = experiment: Effect on ATP homeostasis in human HCT116 cells assessed as reduction in ATP level at 2 uM after 3 hrs in glucose supplemented media by ATP bioluminescent assay; conditions: hct-116, 3 h

IC50 [1]: 4190 nM
Structure (SMILES): COc1ccc(O)c(-c2nc3cc([N+](=O)[O-])ccc3[nH]2)c1
Activity (Homo sapiens [2]): 0

IC50 (HCT-116 [5]): 6000 nM | Activity (HCT-116 [5]): Dose-dependent effect | IC50 [1]: 620 to 1150 nM
Structure (SMILES): O=[N+]([O-])c1ccc2[nH]c(-c3cc(F)ccc3O)nc2c1
inhibition (Homo sapiens [3]): Active | inhibition (Homo sapiens [4]): Active | inhibition (Homo sapiens [6]): Active | inhibition (Homo sapiens [7]): Active | inhibition (Homo sapiens [8]): Active | Activity (HCT-116 [9]): Non-Toxic | inhibition (Homo sapiens [10]): Active | Activity (HCT-116 [11]): Non-Toxic | inhibition (Homo sapiens [12]): Active | inhibition (Homo sapiens [13]): Active | inhibition (Homo sapiens [14]): Dose-dependent effect | EC50 (HEK293 (Homo sapiens)): > 5000 nM | inhibition (Homo sapiens [15]): Active | Activity (Homo sapiens [2]): 2 | inhibition (Homo sapiens [16]): Active | inhibition (Homo sapiens [17]): Active

Structure (SMILES): O=[N+]([O-])c1ccc2[nH]c(-c3ccccc3NS(=O)(=O)c3c(F)cccc3F)nc2c1
inhibition (Homo sapiens [18]): 15% | Activity (Homo sapiens [2]): 0

IC50 [1]: 1690 nM
Structure (SMILES): Cc1ccc(O)c(-c2nc3cc([N+](=O)[O-])ccc3[nH]2)c1
Activity (HCT-116 [9]): Non-Toxic | Activity (Homo sapiens [2]): 0

IC50 [1]: 2670 nM
Structure (SMILES): Oc1ccc(Cl)cc1-c1nc2ccccc2[nH]1
Activity (Homo sapiens [2]): 0

Structure (SMILES): Cc1ccc(S(=O)(=O)Nc2ccccc2-c2nc3cc(C(F)(F)F)ccc3[nH]2)cc1
inhibition (Homo sapiens [18]): 57% | Activity (Homo sapiens [2]): 0

Structure (SMILES): O=[N+]([O-])c1ccc2[nH]c(-c3cc(Cl)ccc3O)nc2c1
Activity (HCT-116 [19]): Non-Toxic | Activity (HCT-116 [5]): Dose-dependent effect | Activity (HCT-116 [9]): Non-Toxic

Structure (SMILES): CS(=O)(=O)Nc1ccccc1-c1nc2cc([N+](=O)[O-])ccc2[nH]1
inhibition (Homo sapiens [18]): 50% | Activity (Homo sapiens [2]): 0

IC50 (HCT-116 [5]): < 250 nM | IC50 [1]: 1540 nM
Structure (SMILES): O=[N+]([O-])c1ccc2nc(-c3cc(Cl)cc(Cl)c3O)[nH]c2c1
Activity (HCT-116 [9]): Toxic | Activity (Homo sapiens [2]): 2

Structure (SMILES): Cc1ccc(S(=O)(=O)Nc2ccc(Cl)cc2-c2nc3cc([N+](=O)[O-])ccc3[nH]2)cc1
inhibition (Homo sapiens [18]): 48% | Activity (Homo sapiens [2]): 0

Structure (SMILES): O=[N+]([O-])c1ccc2nc(-c3cc(Cl)ccc3O)[nH]c2c1
inhibition (Homo sapiens [3]): Active | inhibition (Homo sapiens [20]): 40% | inhibition (Homo sapiens [4]): Active | inhibition (Homo sapiens [6]): Active | inhibition (Homo sapiens [7]): Active | inhibition (Homo sapiens [8]): Active | inhibition (Homo sapiens [10]): Active | inhibition (Homo sapiens [13]): Active | inhibition (Homo sapiens [14]): Dose-dependent effect | IC50 [1]: 360 to 480 nM | EC50 (HEK293 (Homo sapiens)): 2900 nM | inhibition (Homo sapiens [15]): Active | Activity (Homo sapiens [2]): 3 | inhibition (Homo sapiens [16]): Active | inhibition (Homo sapiens [17]): Active

Structure (SMILES): N#CC(C#N)=NNc1ccc(OC(F)(F)F)cc1
Activity (HCT-116 [21]): Toxic

Source: ChEMBL document CHEMBL3992558, “Benzimidazole inhibitors from the Niclosamide chemotype inhibit Wnt/β-catenin signaling with selectivity over effects on ATP homeostasis” (Bioorg Med Chem, 2017)
